In ChEMBL document CHEMBL5104115, “Design, synthesis of novel triptolide-glucose conjugates targeting glucose Transporter-1 and their selective antitumor effect” (Eur J Med Chem, 2022):

Key:
[1] = Drug distribution in NCI-H1975 tumor bearing nude mouse model assessed as tumor to lung ratio of triptolide metabolite at 2 mg/kg, iv by LC-MS analysis; type: ADME, organism-based; conditions: in vivo
Procedure, shortened: (§1)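 NCI-H1975 xenograft mice, tumors about 500 mm3, 3 per group, fasted 12 h with water available. Given 2 mg/kg iv and sacrificed 1 h later. Heart, liver, lung, kidney and tumor weighed and flash-frozen. 1.0 g tissue homogenized in 2.0 mL saline, methanol-precipitated, reconstituted. Parent, triptolide succinate and triptolide measured by LC-MS; tumor/organ ratios calculated.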

[2] = Drug distribution in NCI-H1975 tumor bearing nude mouse model assessed as tumor to kidney ratio of triptolide metabolite at 2 mg/kg, iv by LC-MS analysis; type: ADME, organism-based; conditions: in vivo; procedure, shortened: as §1
[3] = test system: SW-620; assay: Cytotoxicity against human SW-620 cells incubated for 72 hrs by MTT assay; type: functional, cell-based; conditions: SW-620, 72 h
Procedure, shortened: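 Cells seeded at 4000/well, incubated overnight, then exposed to a range of concentrations, or DMSO vehicle, for 72 h. MTT (5 mg/mL solution) added for 4 h and formazan dissolved in DMSO. Absorbance read at 570 nm, and IC50 derived from the curves. Tumor lines were grown in RPMI 1640; HUVEC, HaCaT and LO2 were grown in DMEM, each with 10% FBS at 37 °C and 5% CO2.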

[4] = Toxicity in BALB/c nude mouse xenografted with human NCI-H1975 cells assessed as diarrhea at 1 to 2 mg/kg administered ip, qd for 2 weeks; conditions: in vivo, 336 h
[5] = Toxicity in BALB/c nude mouse xenografted with human NCI-H1975 cells assessed as morphological change in heart at 1 to 2 mg/kg administered ip, qd for 2 weeks; conditions: in vivo, 336 h
[6] = Cytotoxicity against HUVEC transfected with OE V overexpressing Glut1assessed as decrease in cell viability incubated for 72 hrs by MTT assay; type: toxicity, cell-based; conditions: human, HUVEC cells transfected with OE V overexpressing Glut1
Procedure, shortened: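 HUVEC kept in DMEM with 10% FBS, made to overexpress Glut-1 (OE) or carry vector (OE V) by lentiviral infection and puromycin selection for 14 days, with Western blot check. Seeded at 4000 cells/well, treated over a concentration range or DMSO for 72 h, then MTT at 570 nm. IC50 taken from at least three replicates.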

[7] = test system: NCI-H460; assay: Induction of apoptosis in human NCI-H460 cells assessed as viable cells at 20 uM measured after 48 hrs by Annexin V-FITC/PI staining method (reference value: 86.7%); type: functional; conditions: read-out: Activity

- Ratio [1]: 15.5
- Ratio [2]: 18.8
Structure (SMILES): CC(C)[C@]12O[C@H]1[C@@H]1O[C@]13[C@]1(O[C@H]1C[C@H]1C4=C(CC[C@@]13C)C(=O)OC4)[C@@H]2OC(=O)CCC(=O)O[C@H]1C(O)O[C@H](CO)[C@@H](O)[C@@H]1O (some centres not stated)
- IC50 [3]: 1.73 µM
- Activity [4]: Non-Toxic
- Activity [5]: Non-Toxic
- IC50 at 72 h [6]: 9.22 µM
- viability at 20 µM [7]: 32.6%
